From ChEMBL document CHEMBL1142561, “Prenylflavonoids and phloroglucinol derivatives from hops (Humulus lupulus)” (J Nat Prod, 2005)

Experiments:
RAW264.7 [1] = assay: Inhibition of LPS/IFN-gamma-induced NO production in mouse RAW264.7 cells after 16 hrs; format: functional, cell-based; conditions: RAW264.7, 16 h
How it was run: (§1)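 RAW 264.7 macrophages in RPMI 1640 with 10% FBS, 2 mM L-glutamine, penicillin/streptomycin, seeded at 5 × 10⁵ cells/mL. After 1 h, stimulated with LPS (100 ng/mL) plus IFN-γ (100 units/mL) and samples in DMSO (0.2% final) for 16 h at 37 °C. Supernatant nitrite measured by Griess assay at 570 nm against NaNO₂ standards. Inhibition rate taken relative to LPS/IFN-only wells.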

[2] = Cytotoxicity against mouse RAW264.7 cells assessed as cell viability at <10 uM after 16 hrs by MTT assay; format: cell-based; conditions: read-out: Activity
How it was run: (§2)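 RAW 264.7 cells grown in RPMI 1640 with 10% FBS, 2 mM L-glutamine, penicillin/streptomycin. Seeded at 5 × 10⁵ cells/mL in 96-well plates and co-treated with LPS (100 ng/mL), IFN-γ (100 units/mL) and samples in DMSO (0.2% final) for 16 h at 37 °C. MTT (200 μg/mL) added for a further 4 h. Formazan dissolved in DMSO, A540 read, compared with nontreated cells.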

RAW264.7 [3] = assay: Inhibition of LPS/IFN-gamma-induced NO production in mouse RAW264.7 cells at non cytotoxic concentration after 16 hrs; format: functional; how it was run: as §1
RAW264.7 [4] = assay: Cytotoxicity against mouse RAW264.7 cells after 16 hrs by MTT assay; format: cell-based; conditions: raw264.7, 16 h; how it was run: as §2
RAW264.7 [5] = assay: Cytotoxicity against mouse RAW264.7 cells assessed as cell viability at 20 uM after 16 hrs by MTT assay; format: cell-based; conditions: raw264.7, 16 h; how it was run: as §2
[6] = Cytotoxicity against mouse RAW264.7 cells assessed as cell viability at 200 uM after 16 hrs by MTT assay; format: cell-based; conditions: read-out: Activity; how it was run: as §2
[7] = Cytotoxicity against mouse RAW264.7 cells assessed as cell viability at 2 uM after 16 hrs by MTT assay; format: cell-based; conditions: read-out: Activity; how it was run: as §2

Row | IC50 (RAW264.7 [1]) [µM] | Structure (SMILES) | viability at 16 h [2] [%] | inhibition (INH) (RAW264.7 [3]) [%] | Activity (RAW264.7 [4]) | Activity (RAW264.7 [5]) | viability at 16 h, 200 µM [6] [%] | viability at 16 h, 2 µM [7] [%]
1 | 5.6 | COc1cc2c(c(O)c1C(=O)/C=C/c1ccc(O)cc1)CC(O)C(C)(C)O2 (centres undefined) [XANTHOHUMOL B] | > 95 |  |  |  |  | 
2 | 8.3 | COc1cc(O)c(CC=C(C)C)c(O)c1C(=O)/C=C/c1ccc(O)cc1 [XANTHOHUMOL] | > 95 |  |  |  |  | 
3 | 20 | CC(C)=CCC1=C2OC(C)(C)C=CC2(CC=C(C)C)C(=O)C(C(=O)CC(C)C)=C1O (centres undefined) [LUPULONE A] |  | <40 | Toxic |  |  | 
4 | 14 | CC(C)=CCC1=C2OC(C)(C)C=CC2(CC=C(C)C)C(=O)C(C(=O)C(C)C)=C1O (centres undefined) [LUPULONE B] |  | <40 | Toxic |  |  | 
5 | 9.4 | C=C(C)C(O)Cc1c(O)cc(OC)c(C(=O)/C=C/c2ccc(O)cc2)c1O (centres undefined) [XANTHOHUMOL D] | > 95 |  |  |  |  | 
6 | 17 | CC(C)=CCC1=C(O)C(C(=O)CC(C)C)=C(O)C(CC=C(C)C)(CC=C(C)C)C1=O [LUPULONE] |  | <40 | Toxic |  |  | 
7 | 63 | CC(C)=CCC1(CC=C(C)C)C(=O)C2=C(OC(C(C)(C)O)C2)C(C(=O)CC(C)C)=C1O (centres undefined) [LUPULONE C] |  | <40 | Toxic |  |  | 
8 | 23 | COc1cc(O)c(CC=C(C)C)c(O)c1C(=O)CCc1ccc(O)cc1 [DIHYDROXANTHOHUMOL] | > 95 |  |  | Non-toxic |  | 
9 | > 100 | CC(C)=CCC1(CC=C(C)C)C(=O)C(O)=C(O)C1=O [HULUPINIC ACID] |  |  |  |  | > 95 | 
10 | > 100 | CC(C)C(=O)c1c(O)ccc2c1OC(C(C)(C)O)C2 (centres undefined) [LUPULONE F] |  |  |  |  |  | 
11 | 15 | CC(C)=CCC1=C2OC(C(C)(C)O)CC2(CC=C(C)C)C(=O)C(C(=O)C(C)C)=C1O (centres undefined) [LUPULONE E] |  | <40 | Toxic |  |  | < 95
12 | 11 | CC(C)=CCC1=C2OC(C(C)(C)O)CC2(CC=C(C)C)C(=O)C(C(=O)CC(C)C)=C1O (centres undefined) [LUPULONE D] |  | <40 | Toxic |  |  | < 95
13 | 6.5 | COc1cc(O)c(CC(O)C(C)(C)OC)c(O)c1C(=O)/C=C/c1ccc(O)cc1 (racemic) | > 95 |  |  |  |  | 
